ChEMBL document CHEMBL1136441, “The design and synthesis of novel orally active inhibitors of AP-1 and NF-kappaB mediated transcriptional activation. SAR of in vitro and in vivo studies” (Bioorg Med Chem Lett, 2003)

Assays:
[1] = Inhibition of AP-1 and NF-kB mediated transcriptional activation in Jurkat T-cells; type: functional, cell-based; settings: Homo sapiens
Outline: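 Jurkat T-cell luciferase reporter lines, stably transfected with either an NF-kB site (MHC promoter) fused to a minimal SV-40 promoter, or an AP-1 site (collagenase promoter). Cells at 1×10⁶/mL in medium with 10% serum-plus were plated 18 h ahead. Compound in 0.2% DMSO/H₂O was added for 0.5 h at 37 °C, then PMA plus PHA (1 ug/mL) for 5 h. Lysate luminescence was read; IC50 is 50% of control luciferase.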

[2] = tested on: Caco-2; assay: Caco-2 permeability coefficient value was determined

| Structure (SMILES) | IC50 [1] [nM] | Pc [2] [×10⁻⁶ cm/s] |
| --- | --- | --- |
| CC1=CC(=O)N(Nc2nc(C(F)(F)F)nc3cc(N4CCCCC4)ccc23)C1=O | 200 | – |
| CC1=CC(=O)N(Nc2nc(C(F)(F)F)nc3ccccc23)C1=O | 100 | – |
| CC1=CC(=O)N(Nc2nc(C(F)(F)F)nc3ccc(S(C)(=O)=O)cc23)C1=O | 9000 | – |
| COc1ccc2nc(C(F)(F)F)nc(NN3C(=O)C=C(C)C3=O)c2c1 | 30 | – |
| COc1ccc2c(NN3C(=O)C=C(C)C3=O)nc(-c3cccs3)nc2c1 | 20 | – |
| COc1cccc2c(NN3C(=O)C=C(C)C3=O)nc(-c3cccs3)nc12 | 50 | – |
| CC1=CC(=O)N(Nc2nc(-c3cccs3)nc3ccccc23)C1=O | 60 | – |
| COc1cc2nc(-c3cccs3)nc(NN3C(=O)C=C(C)C3=O)c2cc1OC | 50 | – |
| CC1=CC(=O)N(Nc2nc(-c3cccs3)nc3ccc(Cl)cc23)C1=O | 20 | – |
| CC1=CC(=O)N(Nc2nc(C(F)(F)F)nc3ccc(O)cc23)C1=O | 100 | – |
| CC1=CC(=O)N(Nc2nc(-c3cccs3)nc3cccc(F)c23)C1=O | 50 | – |
| COc1cccc2nc(C(F)(F)F)nc(NN3C(=O)C=C(C)C3=O)c12 | 10 | 1.49 |
| CC1=CC(=O)N(Nc2nc(-c3cccs3)nc3cccc(C)c23)C1=O | 20 | – |
| CC1=CC(=O)N(Nc2nc(-c3cccs3)nc3cc(N4CCOCC4)ccc23)C1=O | 200 | – |
| CSc1ccc2nc(C(F)(F)F)nc(NN3C(=O)C=C(C)C3=O)c2c1 | 80 | – |
| CC1=CC(=O)N(Nc2nc(-c3ccccc3)nc3ccccc23)C1=O | 100 | – |
| COc1cc2c(NN3C(=O)C=C(C)C3=O)nc(-c3cccs3)nc2c(OC)c1OC | 40 | – |
| CC1=CC(=O)N(Nc2nc(C(F)(F)F)nc3ccc([S+](C)[O-])cc23)C1=O (stereo not drawn) | 1000 | – |
| CC1=CC(=O)N(Nc2nc(C(F)(F)F)nc3cccc(C)c23)C1=O | 400 | – |
| CC1=CC(=O)N(Nc2nc(-c3cccs3)nc3cc(N(C)C)ccc23)C1=O | 40 | 1.41 |
| CC1=CC(=O)N(Nc2nc(C(F)(F)F)nc3cc(N(C)C)ccc23)C1=O | 20 | 1.68 |
| COc1ccc2nc(-c3cccs3)nc(NN3C(=O)C=C(C)C3=O)c2c1 | 3 | 1.62 |
| COc1cccc2nc(-c3cccs3)nc(NN3C(=O)C=C(C)C3=O)c12 [AS-602868] | 8 | 14.1 |
